Screening data from PubChem BioAssay.
procasp3 activ – activators of human procaspase-3 | recombinant procaspase-3 D3A, Ac-DEVD-pNA absorbance 405 nm | activation, % at 8.5 µM | hit rate 0.11% among 330,000 | AID 463141;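 active = activation above the mean of all tested compounds plus 3 SD, cut at about 21% in these data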;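 also: 0% = DMSO alone and 100% = DMSO wells spiked with extra 5 µM PC-3 D3A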
Target sequence (P42574 whole entry D9A/D28A/D175A): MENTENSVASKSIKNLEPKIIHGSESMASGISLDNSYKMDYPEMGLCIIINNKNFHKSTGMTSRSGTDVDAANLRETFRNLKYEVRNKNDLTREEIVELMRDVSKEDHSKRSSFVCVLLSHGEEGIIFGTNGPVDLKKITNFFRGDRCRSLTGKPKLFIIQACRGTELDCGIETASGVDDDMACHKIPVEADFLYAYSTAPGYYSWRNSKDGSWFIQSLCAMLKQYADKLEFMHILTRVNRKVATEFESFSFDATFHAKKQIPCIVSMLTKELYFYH
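Assay system: Autoprocessing-dead procaspase-3 D3A mutant enzyme; also added: Ac-DEVD-pNA; doses: one concentration, 8.5 µM nominal, 0.8% DMSO; times: 1 h compound preincubation, 2 h substrate hydrolysis at 25 °C; technique: 405 nm absorbance of p-nitroaniline, reads at 0 and 120 min; measure: % activation between DMSO and enzyme-spiked controls; repeats: single replicate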
GRIN3A LBD mod – modulators (binders) of human NR3A ligand-binding domain. NR3A LBD differential scanning fluorimetry, Tm shift; 0% = protein alone, 100% = glycine-bound protein. hit rate 2.5% among 340,000. AID 1259313. Tm shift relative to glycine control, % at 25 µM;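 active = melting temperature shift of at least 10% of the positive control shift, at one fixed dose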
aDG glyco up – increases alpha dystroglycan glycosylation; Pro5-aDG cells, alpha-DG glycosylation AlphaScreen (IIH6); 0% Pro5, 100% B10-LARGE cell signal; activation, % at 10 µM; hit rate 0.22% among 360,000; AID 624168;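 active = activation of at least 8% versus controls, or a plate z-score of at least 8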;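 also: Pro5 are CHO cells carrying HIG-tagged alpha-DG that lacks glycosylation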
MPTP block – inhibitors of mitochondrial permeability transition pore. isolated mouse mitochondria, Ca2+ swelling absorbance, 30 min. inhibition, % at 10 µM. hit rate 1.4% among 360,000;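 active = inhibition of 50% or more, scaled per plate between neutral and stimulator controls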;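 also: 0% = DMSO wells given calcium and 100% = 1 mM EGTA wells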
procasp7 counter – counter-screen: procaspase-7 (human) activation; AID 463210; activation, % at 8.5 µM; hit rate 0.093% among 330,000; P55210; recombinant procaspase-7, Ac-DEVD-pNA absorbance 405 nm; D23A/D198A/D206A triple mutant, cannot self-cleave; scale: DMSO 0, 5 µM enzyme 100;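 active = percent activation above the screen-wide mean plus 3 SD, cut at about 25% in these data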
Target sequence (P55210 whole entry D23A/D198A/D206A): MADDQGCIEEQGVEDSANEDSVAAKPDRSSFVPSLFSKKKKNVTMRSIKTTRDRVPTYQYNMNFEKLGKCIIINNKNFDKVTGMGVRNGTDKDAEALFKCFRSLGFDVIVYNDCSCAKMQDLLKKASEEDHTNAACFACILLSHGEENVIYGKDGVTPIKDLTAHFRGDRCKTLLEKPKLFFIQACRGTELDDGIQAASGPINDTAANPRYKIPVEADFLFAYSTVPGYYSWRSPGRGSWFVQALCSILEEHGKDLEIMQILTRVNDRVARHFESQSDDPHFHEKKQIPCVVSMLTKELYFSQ
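Assay system – Uncleavable procaspase-7 mutant enzyme · Quantity – 2 µM procaspase-7 mutant as dispensed · Times – 1 h preincubation, 2 h reaction · Dosing – single nominal 8.5 µM compound dose, 0.8% DMSO final · Buffer or medium – Zinc-free 50 mM HEPES buffer, pH 7.4, with NaCl and Triton X-100 · Detection – Epi-absorbance of released pNA at 405 nm, two timepoints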
Numbers without * were called inactive; · = no result shown. Rows were chosen to be rich in hits. Some 3.7% of all compounds tested hit in one or more screens of this group.

SMILES	procasp3 activ	GRIN3A LBD mod	aDG glyco up	MPTP block	procasp7 counter
COc1ccccc1NS(=O)(=O)c1cc(NC(=O)c2sc3cc(Cl)ccc3c2Cl)ccc1C	-5	-5	0	5	-7
Cc1ccc(C(=O)Nc2cccc(C(=O)N/N=C/c3ccc(O)cc3)c2)cc1	3	11*	1	0	15
O=C(CN1CCN(c2cnn(-c3ccccc3)c(=O)c2Cl)CC1)NC1CCS(=O)(=O)C1 (configuration not stated)	·	5	0	-1	·
COCCN(Cc1nc2ccccc2c(=O)[nH]1)C(=O)COc1ccccc1-c1ccccc1	·	13*	0	-1	·
CC1(C)CC(=O)C=C(C#CC2(O)CCCCC2)C1	·	·	1	-1	·
O=C(/C=C/Nc1ccc(F)cc1)c1ccco1	7	15*	0	-2	0
COc1ccc(Br)cc1C(=O)N/N=C/c1cccnc1	-7	1	0	0	2
O=c1oc2cc(O)ccc2c2ccccc12	-3	-2	0	-4	-4
CC(=O)C1=C(C)NC(SCC(=O)Nc2nc3ccccc3s2)=C(C#N)C1c1ccc(Cl)cc1 (configuration not stated)	1	12*	0	4	-4
CSc1ncccc1C(=O)OCC(=O)c1ccc(C)s1	7	2	0	-1	6
Cc1ccc(NC(=O)O/N=C/c2ccc(N(C)C)cc2)cc1	7	19*	0	0	2
CCCc1c(C(=O)N/N=C/c2c(OC)ccc3ccccc23)nnn1-c1nonc1N	3	31*	0	2	6
Cc1ccc(-c2cc(-c3ccccc3)no2)cc1	-5	1	0	1	-2
CN1CCN(CC(=O)Nc2nc(-c3ccccc3)cs2)CC1	0	13*	0	0	12
CCCc1nc(SCC(=O)N2CCc3ccccc3C2)c2ccccc2n1	-2	13*	1	2	-13
O=C(N/N=C/c1ccc(Br)s1)Nc1ccccc1	1	20*	0	1	0
Cc1ccc(S(=O)(=O)NNC(=O)C(=O)NNS(=O)(=O)c2ccc(C)cc2)cc1	-4	-1	0	1	8
Cc1ccc(NC2C(=O)NC(=O)NC2=O)cc1	·	3	0	-1	·
Cc1cc(C)c(C)c(S(=O)(=O)Nc2cccc(S(=O)(=O)Nc3ccccc3C(=O)O)c2)c1C	10	0	0	1	-2
Cc1ccc(NC(=O)C(OC(=O)c2ccc(NC(N)=O)cc2)c2ccccc2)cc1Cl (configuration not stated)	-13	26*	0	8	1
COc1ccccc1C(=O)COC(=O)/C(=C/c1ccccc1)NC(C)=O	1	-3	0	-1	8
CC(C)C[C@H]1CN(CCCC[C@H]2CNC(=O)C(=O)N2Cc2ccccc2)C(=O)C(=O)N1CCC1CCCCC1	·	·	0	-2	·
CCc1cc(-c2[nH]ncc2-c2ccc([N+](=O)[O-])cc2)c(O)cc1OC	8	29*	0	5	16
COC(=O)c1cc(NC(=O)COC(=O)CCc2c[nH]c3ccccc23)cc(C(=O)OC)c1	·	11*	0	-1	·
CC(=O)Nc1c(C(=O)NCc2ccccc2)nnn1Cc1ccccc1	-7	-3	-1	2	-11
SMILES	procasp3 activ	GRIN3A LBD mod	aDG glyco up	MPTP block	procasp7 counter
CCOC(=O)/C(=N\Nc1cc(C(F)(F)F)ccc1Cl)N(CC)CC	0	15*	0	9	6
COc1ccc(-n2cnc3cc(NS(=O)(=O)c4ccc(C)cc4)ccc32)cc1	-5	·	0	9	5
CCOC(=O)c1c(-c2ccccc2)csc1NC(=O)/C(C#N)=C/c1ccc(OC)c(OC)c1	-4	-1	0	1	-11
Clc1ccc(-c2cnc3ccccc3n2)cc1	4	5	0	0	11
COC(=O)c1c(-c2ccc(SC)cc2)sc2ccc(OC)cc12	5	13*	0	1	5
Cc1ccc(N=C2SC(C(=O)Nc3ccc(OC(F)(F)F)cc3)C(N)=C2C(=O)Nc2c(C)cc(C)cc2C)cc1 (configuration not stated)	-4	35*	0	40	5
COc1cccc(C(=O)Nc2ccc(NC(=O)C3CCCCC3)nc2)c1	·	-5	0	-1	·
O=c1c2cc(Br)ccc2[nH]c(=S)n1Cc1ccccc1	-3	11*	1	0	1
CCOC(=O)c1ccc(/C=C2/C=C(c3ccccc3)N(c3ccc(Cl)c(C(=O)O)c3)C2=O)cc1	7	21*	0	8	-2
CCCc1c(C(=O)N/N=C/c2ccc(OC)c(OCc3ccccc3)c2)nnn1-c1nonc1N	0	37*	1	1	-2
CN(CCc1ccccn1)C(=O)Nc1ccc(Cl)cc1	-7	2	0	2	-7
COc1ccc(N=C2NC(=O)/C(=C/c3ccc(O)c(OC)c3)S2)cc1	-7	20*	0	-22	-8
CC(C)(C)OC(=O)N1CCC[C@H]1c1nnc(SCC(=O)Nc2cccc(Cl)c2)o1	4	-2	0	8	8
O=C(Nc1cccc(S(=O)(=O)N2CCOCC2)c1)c1ccc(Cl)c([N+](=O)[O-])c1	1	0	0	2	-4
C[C@H](NC(=O)c1cccc([N+](=O)[O-])c1)C(=O)OCC(=O)c1ccccc1Br	10	-1	0	0	10
O=C(Nc1ccc(/C=C/c2nc3ccccc3o2)cc1)c1cccc(C(F)(F)F)c1	-3	17*	0	-10	13
COc1cc(C(=O)Nc2ccc(NC(=O)C3CCCCC3)nc2)cc(OC)c1OC	·	-3	0	-2	·
N/C(=N\c1nc2ccccc2o1)NC(=O)/C=C/c1ccccc1	1	22*	0	0	1
O=C(Nc1ccc(F)c(Cl)c1)C1Cc2c(-c3ccco3)ccnc2O1 (configuration not stated)	·	·	0	2	·
O=C(N/N=C/c1ccc(Br)s1)c1cccs1	6	6	0	4	4
Clc1cccc(Nc2nc(-c3cccnc3)cs2)c1	0	27*	1	5	6
O=C(c1cccc(S(=O)(=O)N2CCN(c3ccccc3)CC2)c1)N1CCN(c2ccccc2O)CC1	11	10*	0	-1	13
CCCCCCN1CCN(C2CN(Cc3cn(Cc4cccc(C(F)(F)F)c4)nn3)S(=O)(=O)C2)CC1 (configuration not stated)	·	·	1	-1	·
COc1ccc(CNC(=O)CN2C(=O)COc3ccc(S(=O)(=O)N4CCC(C)CC4)cc32)cc1	7	45*	0	-1	12
